Screening data: PubChem, several laboratories
The entries come from a sample that favours hits as a whole.
CHOP inhibitor – inhibitors of CHOP promoter induction, primary screen, cell-based, unfolded protein response, luciferase reporter | CHO-K1 CHOP-promoter luciferase, tunicamycin-induced, 15-18 h | inhibition, % at 10 µM | hit rate 3.8% among 220,000;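 active means compounds that reduced the stress-induced luciferase reporter signal by more than about 70% of percent inhibition, limit read from the data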;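 further: 0% = tunicamycin plus vehicle and 100% = wells without tunicamycin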
XBP1 UPR activ – activators of adaptive XBP1 UPR arm, primary screen, cell-based, CHO-XBP1 luciferase reporter, luminescence, uHTS; IRE1-XBP1 UPR activation; percent of tunicamycin response, DMSO as zero; activation, % at 20 µM; hit rate 0.33% among 330,000; AID 463104, 2010;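 active means versus positive control, 20 µM dose yields 30% or more activation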;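 further: 100% = tunicamycin at 10 µg/mL and 0% = DMSO only wells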
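Material: IRE1-XBP1 luciferase reporter CHO line / Quantity: one thousand reporter cells per well / Buffer or medium: F12 with 10% serum / Compound: 20 µM single concentration, DMSO 1% / Times: 6 h treatment, 37 °C / Detection: Steady-Glo luciferase glow luminescence, 10 min after reagent addition / Benchmarks: tunicamycin high, DMSO low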
Jurkat NFkB inh – inhibitors of induced NF-kB luciferase reporter, primary screen, TCR NF-kB activation inhibitor project, cell-based, luminescence, uHTS | Jurkat, PMA/ionomycin-induced NF-kB luciferase reporter | inhibition, % at 4 µM | hit rate 0.53% among 330,000; in the data active means inhibition above about 50%
UPR CHOP act – activators of apoptotic CHOP UPR arm, primary screen, cell-based, CHO-CHOP luciferase reporter, luminescence, uHTS | UPR activation; percent of tunicamycin response over DMSO baseline | activation, % at 10 µM | hit rate 0.34% among 330,000;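 active means at 10 µM dose, activation of 40% or more, normalized to positive control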;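 further: 100% = tunicamycin at 10 µg/mL and 0% = DMSO alone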
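System: CHO-CHOP luciferase reporter cell line | Buffer or medium: F12 medium containing 10% fetal bovine serum | Doses: One dose, 10 µM in 0.5% DMSO | Times: 6 h compound exposure at 37 °C after overnight seeding | Signal: Luciferase luminescence | Read-out: % activation vs tunicamycin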
697 NFkB inh – inhibitors of PMA/ionomycin-induced NF-kB reporter, 697 cells, primary screen, B-cell NF-kB inhibitor project, cell-based, luminescence, uHTS | 697 B-cell NF-kB luciferase reporter, 16 h | inhibition, % at 4 µM | hit rate 0.33% among 330,000; in the data active means inhibition above about 35%
CHOP inh conf – retest of CHOP induction inhibitors, confirmation, cell-based; shares compounds with CHOP inhibitor; CHO-CHOP promoter luciferase reporter, tunicamycin-induced, luminescence; inhibition, % at 10 µM; hit rate 45% among 2,100; AID 504437, 2011;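 active means mean of three repeat readings of reporter signal inhibition above a set limit, cut at about 70% in these data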;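 further: 0% = tunicamycin plus vehicle and 100% = wells lacking tunicamycin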
* marks the source's active call; other numbers are inactive results; · = no result shown.

SMILES	CHOP inhibitor	XBP1 UPR activ	Jurkat NFkB inh	UPR CHOP act	697 NFkB inh	CHOP inh conf
CC(C(=O)N1CCCC1)N1CCN(S(=O)(=O)c2ccccc2)CC1 (configuration not stated)	·	0.4	0.4	0.1	20.5	·
O=[N+]([O-])c1c(NCCCO)cc(Sc2ccc(Cl)cc2)c2nonc12	110.7*	·	·	·	·	141.0*
Cc1ccc(C(=O)/C=C\C(=O)c2ccc(C)cc2)cc1	102.3*	·	·	·	·	-54.6
Nc1nonc1C(=O)NCCN=Cc1cc(Cc2ccccc2)cc(Br)c1O	103.5*	-0.3	-3.5	0.4	-13.1	11.5
CCOc1cccc(/C=C2/NC(=O)N(CC(=O)Nc3cccc(C)c3)C2=O)c1O	103.8*	-0.9	-16.6	0.0	14.7	-57.8
CCN(CC)CCOc1ccc(/C(=C(/Cl)c2ccccc2)c2ccccc2)cc1	98.6*	-0.2	-7.4	1.9	-9.3	7.3
CC(=O)C1=C(S(=O)(=O)c2ccc(C)cc2)CS(=O)(=O)C1	98.1*	-2.3	4.1	0.8	-3.2	71.3*
COc1ccc([C@H]2CC(=O)C=C(c3ccc4c(c3)OCCO4)C2)cc1	·	-1.0	-25.1	3.3	-2.6	·
COC(=O)c1ccc2c(c1)C(C)(C)C(/C=C/c1ccc(O)cc1)=[N+]2C	112.1*	-6.7	45.3	-10.8	-65.8	137.6*
CCCCn1c(/N=C/c2ccc3c(c2)OCO3)nc2ccccc21	98.2*	-2.0	-5.6	0.6	-6.4	-1.2
CN1C(=O)/C(=C/c2cc(N=Nc3ccccc3)ccc2O)SC1=S	104.4*	-1.4	2.2	-1.0	11.0	104.0*
Cc1ccccc1N1CCN(C(=O)c2ccc(Oc3ccc(C(F)(F)F)cn3)cc2)CC1	103.3*	-2.0	11.2	-0.2	-20.7	73.2*
Cc1ccc(C)c(NC(=O)COC(=O)COc2cccc3c2OC(C)(C)C3)c1	·	-0.3	5.6	-0.2	18.3	·
CN(C)c1ncnc2c1ncn2C1OC(CO)C(O)C1O (configuration not stated)	60.1	-1.5	34.7	-3.6	-103.7	·
CCOC(=O)c1ccc(NC(=O)CSc2nnc(CCc3ccc(C)o3)n2-c2ccccc2)cc1	103.1*	-0.9	-0.4	-0.4	15.1	58.0
O=C(CN1c2ccccc2Sc2ccccc21)NNC(=O)Nc1cccc(Cl)c1	103.1*	-0.6	1.9	1.9	6.4	117.5*
COc1ccc(NC(=O)CCNS(=O)(=O)c2cccc3nonc23)c(OC)c1	·	-2.1	16.4	0.4	15.9	·
COc1cccc(CNC(=O)CN2C(=O)COc3ccc(S(=O)(=O)N4CCCCC4)cc32)c1	·	-2.4	-7.1	1.3	-8.2	·
CNS(=O)(=O)c1ccc(NC(=O)c2cc(-c3ccncc3)nc3ccc(Cl)cc23)cc1	·	-5.5	9.4	1.0	-42.1	·
C[C@H](CO)N1C[C@H](C)[C@@H](CN(C)S(C)(=O)=O)Oc2ccc(N(C)C)cc2C1=O	·	-1.5	3.2	-0.3	10.4	·
Cc1ccc(CSc2nc3ccncc3n2CC(=O)Nc2cc(C)cc(C)c2)cc1	96.2*	-0.7	-28.7	4.7	-29.6	25.5
O=C(COc1ccccc1)NCC(=O)N/N=C/C=C/c1ccccc1	13.3	-0.1	10.0	0.6	-11.4	·
O=C(CC1SC(=O)N(Cc2ccccc2Cl)C1=O)Nc1nccs1 (configuration not stated)	30.7	0.0	8.3	-1.3	9.4	·
COc1ccc(NC(=S)NC(NC(=O)c2cccc(Cl)c2)C(Cl)(Cl)Cl)c([N+](=O)[O-])c1 (configuration not stated)	66.2	4.2	-12.3	15.8	1.7	·
CC1CCC(C(C)C)C(OCC(O)CN2CCN(Cc3ccccc3)CC2)C1 (configuration not stated)	99.4*	-2.0	8.9	-0.9	7.5	103.5*
O=C1CC(c2ccco2)Cc2nc(Nc3ccc(F)cc3)ncc21 (configuration not stated)	49.4	-2.7	-3.1	0.9	-24.1	·
Cc1nn(-c2ccc(F)cc2)c2nc(N)c(C#N)c(-c3cccs3)c12	99.7*	6.0	-25.5	1.3	-55.5	42.3
Cc1ccc2nc(-c3cccnc3SCC(=O)N3c4ccccc4CC3C)[nH]c2c1 (configuration not stated)	-17.0	-3.0	-16.4	1.8	-14.3	·
